Assay results gathered from unrelated publications.
Lines come from different studies, so protocols differ.
Target: Adenosine receptor A1 (ADORA1, Homo sapiens, UniProt P30542)
One construct used (P30542 1-326): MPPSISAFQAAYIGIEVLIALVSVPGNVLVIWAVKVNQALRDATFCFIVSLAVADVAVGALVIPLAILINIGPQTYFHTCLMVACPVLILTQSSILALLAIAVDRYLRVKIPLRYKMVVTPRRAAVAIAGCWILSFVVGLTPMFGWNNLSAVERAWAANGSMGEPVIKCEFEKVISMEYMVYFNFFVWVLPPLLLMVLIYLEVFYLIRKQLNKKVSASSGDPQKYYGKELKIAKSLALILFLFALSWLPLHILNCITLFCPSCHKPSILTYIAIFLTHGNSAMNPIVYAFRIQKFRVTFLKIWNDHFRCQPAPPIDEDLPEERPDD

Structure (SMILES)	read-out	method	concentration	inhibition
CCN(CC)CCCC[C@H](NC(=O)[C@H](CC(C)C)NC(=O)[C@H](C)NC(=O)[C@H](Cc1ccccc1)NC(=O)c1ccc(C(C)(C)C)cc1)C(=O)N[C@@H](CO)C(=O)OC	ligand displacement	radioligand	10 µM	4%
COc1ccc(S(=O)(=O)N2CCCCC2)cc1C	ligand displacement	radioligand	10 µM	< 30%
O=C(Nc1cccnn1)N1CCN([C@@H]2CCOc3cc(C(F)(F)F)ccc32)CC1	cell-free assay		20 µM	17%
C[C@H](C(=O)N[C@H]1COc2ccccc2[C@@H]1S(C)(=O)=O)c1ccc(F)cc1	cell-free assay		10 µM	1%
CSC[C@@]12C[C@@H]1[C@@H](n1cnc3c(NC(C4CCCC4)C4CCCC4)nc(SC)nc31)[C@H](O)[C@@H]2O	ligand displacement	radioligand	10 µM	15%
COCc1c(-c2cc3cc(C)cc(OC)c3s2)c2c(N)ncnn2c1CN1CCNC(=O)C1	ligand displacement	radioligand	10 µM	16%
COc1ccc(SC[C@@]23C[C@@H]2[C@@H](n2cnc4c(NC(C5CCCC5)C5CCCC5)nc(Cl)nc42)[C@H](O)[C@@H]3O)cc1OC	ligand displacement	radioligand	10 µM	39%
CN(CCN1CCC(OC(=O)Nc2ccccc2-c2ccccc2)CC1)C(=O)c1ccc(CN2CCC(C(N)=O)CC2)cc1	ligand displacement	radioligand	1 µM	0%
CC(C)N1CCC[C@H]1CNC(=O)c1cn(C2CCCC2)c(=O)c2c1c1ccccc1n2C	ligand displacement	radioligand	10 µM	-1%
CCSC[C@@]12C[C@@H]1[C@@H](n1cnc3c(NC(C4CCCC4)C4CCCC4)nc(Cl)nc31)[C@H](O)[C@@H]2O	ligand displacement	radioligand	10 µM	54%
c1ccc(C(NCCNC(c2ccccc2)c2ccccc2)c2ccccc2)cc1	cell-free assay		10 µM	30%
